# From PubChem BioAssay
# A selection: hits, their analogues and other compounds. The true share with any hit is near 1.6%.
# MBD2 inh = inhibitors of human MBD2 binding to methylated oligonucleotide; TR-FRET; inhibition, % at 4.4 µM; 0.31% of 370,000 active; AID 686964; in the data active means inhibition above about 13%
# UHRF1 binding = human UHRF1 methylated DNA binding inhibitors; UHRF1 binding to methylated oligo, TR-FRET; 0.75% of 370,000 active; inhibition, % at 4.4 µM; Q96T88; in the data active means inhibition above about 21%;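 further: UHRF1 SRA domain binding a hemimethylated CpG hairpin DNA probe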
# LEDGF integ inh = blocks HIV-1 LEDGF/p75-dependent DNA integration | inhibition, % at 3.7 µM | TR-FRET IN-LEDGF/p75 DNA integration, Eu/Cy5 | AID 743269 | 0.64% of 370,000 active;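 active means inhibition above the screen-wide mean plus 3 SD, cut at about 13% in these data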;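 further: signal is the Cy5 over europium emission ratio at 671 and 618 nm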
# TDP2 inh = TDP2 (human) inhibition, absorbance primary screen | O95551 | recombinant TDP2, T5PNP hydrolysis, p-nitrophenol absorbance 415 nm | inhibition, % at 12.8 µM | 0.34% of 370,000 active | AID 720702;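 active means inhibition above the mean of all tested compounds plus 3 SD, set per campaign, cut at about 25% in these data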
#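 Test system: human TDP2 enzyme; Input: 120 nM TDP2 per well; Buffer or medium: Mg2+-containing Tris-HCl buffer, pH 7.5; Reagent: 5 mM T5PNP; Dosing: 12.8 µM single point, 1% DMSO; Incubation: reaction 2 h, 37 °C; Detection: p-Nitrophenol epi absorbance; Read-out: % inhibition relative to enzyme-containing and enzyme-free wells; Replicates: single well per compound.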
# IN multimer up = HIV-1 integrase multimerization activation, counter-screen. shares compounds with LEDGF integ inh. TR-FRET HIV-1 integrase multimerization, biochemical. activation, % at 7.7 µM. 17% of 2,000 active. AID 1053131; in the data active means activation above about 8.9%
# TRFRET interf = optically interferes with TR-FRET readout in LEDGF counter-screen; TR-FRET optical interference counterscreen, HIV-1 IN multimerization; inhibition, % at 7.7 µM; AID 1053135; shares compounds with LEDGF integ inh; 2,000 tested, under 10 active;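 active means inhibition above the mean over all tested compounds plus 3 SD, which no compound reached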
# IN-LEDGF confirm = confirmation of HIV-1 LEDGF/p75-dependent integration inhibitors; shares compounds with LEDGF integ inh; AID 1053136; 36% of 2,000 active; TR-FRET LEDGF/p75-dependent HIV-1 integration, biochemical; inhibition, % at 3.7 µM; in the data active means inhibition above about 14%
# Numbers stand for hits; i = inactive; nt = not tested or not shown.
SMILES,MBD2 inh,UHRF1 binding,LEDGF integ inh,TDP2 inh,IN multimer up,TRFRET interf,IN-LEDGF confirm
CC(C)[C@H]1C=C(C(=O)O)O[C@@H](OCc2ccc(CO)cc2)C1,i,i,i,i,nt,nt,nt
Cc1[nH]c2ccccc2c1/C=N/Nc1ccccn1,i,i,i,i,nt,nt,nt
CCC[C@H]1[C@@H](OC(=O)NCc2ccc(OC)c(OC)c2)CC[C@@]23CCCN2C(=O)CCC[C@@H]13,i,i,i,i,nt,nt,nt
O=C1C(=Cc2cccc(O)c2O)SC(=S)N1CCCN1CCOCC1,i,i,24,i,18,i,i
Cc1onc(-c2c(Cl)cccc2Cl)c1-c1nc2cc(Cl)ccc2c(=O)o1,i,i,81,i,i,i,i
CC(OC(=O)c1ccc2ccccc2n1)C(=O)Nc1ccc(N2CCOCC2)cc1 (stereo not drawn),i,i,15,i,i,i,i
Cc1[nH]n(-c2ccccc2)c(=O)c1C(c1cccc([N+](=O)[O-])c1)c1c(C)[nH]n(-c2ccccc2)c1=O,i,i,26.7,89.6,i,i,i
Cc1cc(SCC(=O)NCCN2C(=O)CSC2=O)nc2c(C)cccc12,i,i,23.1,i,i,i,i
Cc1ccc(NC(=O)CN2C(=O)N/C(=C/c3ccco3)C2=O)cc1,i,34.1,21.3,i,13.8,i,26.0
Cc1cc(C)cc(C(=O)OCCCN(C)C2CN(Cc3cn(Cc4ccccc4F)nn3)S(=O)(=O)C2)c1 (stereo not drawn),i,i,i,i,nt,nt,nt
